Test results from ChEMBL document CHEMBL1141874, “Synthesis and biological evaluation of novel bisheterocycle-containing compounds as potential anti-influenza virus agents” (Bioorg Med Chem Lett, 2005).
Values after ≈ are worked out from the molar mass of the structure shown. Active and inactive are the calls of the source. No cut-off for these calls is given here.

These molecules were tested on Influenza B virus (assay: Inhibitory activity against influenza B virus). Conditions: not given.
Format: functional, organism-based

| SMILES | Activity |
| --- | --- |
| C=CCCC(=O)N[C@H](c1nc(-c2nc(C(=O)OC)c(C)o2)cs1)C(C)C | inactive |
| COC(=O)c1nc(-c2csc([C@@H](NC(=O)CCC=C(C)C)C(C)C)n2)oc1C | inactive |
| COC(=O)c1nc(-c2csc([C@@H](NC(=O)C(C)(C)C)C(C)C)n2)oc1C | inactive |
| COC(=O)c1coc([C@H](C)NC(=O)c2nc(-c3csc([C@@H](NC(=O)c4cccc(F)c4)C(C)C)n3)oc2C)n1 | inactive |
| COC(=O)c1nc(-c2csc([C@@H](NC(=O)CC3=CCCC3)C(C)C)n2)oc1C | inactive |
| COC(=O)c1nc(-c2csc([C@@H](NC(=O)c3ccccc3OC)C(C)C)n2)oc1C | inactive |
| COC(=O)c1coc([C@H](C)NC(=O)c2nc(-c3csc([C@@H](NC(=O)CC=C(C)C)C(C)C)n3)oc2C)n1 | inactive |
| C/C=C(\C)C(=O)N[C@H](c1nc(-c2nc(C(=O)OC)c(C)o2)cs1)C(C)C | inactive |
| COC(=O)c1coc([C@H](C)NC(=O)c2nc(-c3csc([C@@H](NC(=O)CC4=CCCCC4)C(C)C)n3)oc2C)n1 | inactive |
| COC(=O)c1coc([C@H](C)NC(=O)c2nc(-c3csc([C@@H](NC(=O)C4CCCCC4)C(C)C)n3)oc2C)n1 | inactive |
| Cc1oc(-c2csc([C@@H](NC(=O)CC3=CCCC3)C(C)C)n2)nc1C(=O)O | inactive |
| CCC(=O)N[C@H](c1nc(-c2nc(C(=O)OC)c(C)o2)cs1)C(C)C | inactive |
| COC(=O)c1nc(-c2csc([C@@H](N)C(C)C)n2)oc1C | inactive |
| COC(=O)c1nc(-c2csc([C@@H](NC(=O)C3CCC3)C(C)C)n2)oc1C | inactive |
| COC(=O)c1nc(-c2csc([C@@H](NC(=O)c3cccc(F)c3)C(C)C)n2)oc1C | inactive |
| COC(=O)c1nc(-c2csc([C@@H](NC(=O)CC=C(C)C)C(C)C)n2)oc1C | inactive |
| COc1ccccc1C(=O)N[C@H](c1nc(-c2nc(C(=O)O)c(C)o2)cs1)C(C)C | inactive |
| COC(=O)c1nc(-c2csc([C@@H](NC(=O)C3CCCCC3)C(C)C)n2)oc1C | inactive |
| CCC(=O)N[C@H](c1nc(-c2nc(C(=O)N[C@@H](C)c3nc(C(=O)OC)co3)c(C)o2)cs1)C(C)C | inactive |
| COC(=O)c1nc(-c2csc([C@@H](NC(=O)CC3=CCCCC3)C(C)C)n2)oc1C | inactive |

These molecules were tested on Influenza A virus (assay: Cytotoxicity in MDCK cells infected with influenza A H3N2 virus). Conditions: not given.
Format: functional
Outline: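 Confluent MDCK monolayers were infected with influenza A H3N2 (A3 China/15/90) for 2 h at 37 °C, then the inoculum was removed and a range of compound concentrations added. Cultures were read when the virus control reached 4+ CPE. The value is the concentration causing microscopically detectable toxicity in the virus-infected cultures.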

| SMILES | CC50 |
| --- | --- |
| C=CCCC(=O)N[C@H](c1nc(-c2nc(C(=O)OC)c(C)o2)cs1)C(C)C | 577 µg/mL (≈ 1530 µM) |
| COC(=O)c1nc(-c2csc([C@@H](NC(=O)CCC=C(C)C)C(C)C)n2)oc1C | 577 µg/mL (≈ 1420 µM) |
| COC(=O)c1nc(-c2csc([C@@H](NC(=O)C(C)(C)C)C(C)C)n2)oc1C | 577 µg/mL (≈ 1520 µM) |
| Cc1oc2nc1C(=O)N[C@@H](C)c1nc(co1)C(=O)N[C@@H](CC(C)C)C(=O)N1CCC[C@H]1C(=O)N[C@@H](C(C)C)c1nc-2cs1 [LEUCAMIDE A] | inactive |
| COC(=O)c1coc([C@H](C)NC(=O)c2nc(-c3csc([C@@H](NC(=O)c4cccc(F)c4)C(C)C)n3)oc2C)n1 | 577 µg/mL (≈ 1040 µM) |
| COC(=O)c1nc(-c2csc([C@@H](NC(=O)CC3=CCCC3)C(C)C)n2)oc1C | 333 µg/mL (≈ 826 µM) |
| COC(=O)c1nc(-c2csc([C@@H](NC(=O)c3ccccc3OC)C(C)C)n2)oc1C | 333 µg/mL (≈ 776 µM) |
| COC(=O)c1coc([C@H](C)NC(=O)c2nc(-c3csc([C@@H](NC(=O)CC=C(C)C)C(C)C)n3)oc2C)n1 | 577 µg/mL (≈ 1090 µM) |
| C/C=C(\C)C(=O)N[C@H](c1nc(-c2nc(C(=O)OC)c(C)o2)cs1)C(C)C | 231 µg/mL (≈ 612 µM) |
| COC(=O)c1coc([C@H](C)NC(=O)c2nc(-c3csc([C@@H](NC(=O)CC4=CCCCC4)C(C)C)n3)oc2C)n1 | 577 µg/mL (≈ 1040 µM) |
| COC(=O)c1coc([C@H](C)NC(=O)c2nc(-c3csc([C@@H](NC(=O)C4CCCCC4)C(C)C)n3)oc2C)n1 | 144 µg/mL (≈ 266 µM) |
| Cc1oc(-c2csc([C@@H](NC(=O)CC3=CCCC3)C(C)C)n2)nc1C(=O)O | 481 µg/mL (≈ 1230 µM) |
| CCC(=O)N[C@H](c1nc(-c2nc(C(=O)OC)c(C)o2)cs1)C(C)C | 577 µg/mL (≈ 1640 µM) |
| COC(=O)c1nc(-c2csc([C@@H](N)C(C)C)n2)oc1C | 577 µg/mL (≈ 1950 µM) |
| COC(=O)c1nc(-c2csc([C@@H](NC(=O)C3CCC3)C(C)C)n2)oc1C | 500 µg/mL (≈ 1320 µM) |
| COC(=O)c1nc(-c2csc([C@@H](NC(=O)c3cccc(F)c3)C(C)C)n2)oc1C | > 1000 µg/mL |
| COC(=O)c1nc(-c2csc([C@@H](NC(=O)CC=C(C)C)C(C)C)n2)oc1C | > 1000 µg/mL |
| COc1ccccc1C(=O)N[C@H](c1nc(-c2nc(C(=O)O)c(C)o2)cs1)C(C)C | 333 µg/mL (≈ 802 µM) |
| COC(=O)c1nc(-c2csc([C@@H](NC(=O)C3CCCCC3)C(C)C)n2)oc1C | 144 µg/mL (≈ 356 µM) |
| CCC(=O)N[C@H](c1nc(-c2nc(C(=O)N[C@@H](C)c3nc(C(=O)OC)co3)c(C)o2)cs1)C(C)C | 577 µg/mL (≈ 1180 µM) |
| COC(=O)c1nc(-c2csc([C@@H](NC(=O)CC3=CCCCC3)C(C)C)n2)oc1C | 231 µg/mL (≈ 554 µM) |

The molecules below were run on Influenza A virus (assay: Antiviral activity against influenza A H3N2 virus in MDCK cells). Conditions: Influenza A virus, H3N2, MDCK; read-out: IC50.
Format: functional, organism-based
Outline: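 Confluent MDCK monolayers were infected with influenza A H3N2 (A3 China/15/90) for 2 h at 37 °C. The inoculum was removed and the cells were treated with a range of compound concentrations. CPE was scored once the virus control reached 4+. The concentration giving 50% reduction of virus-induced CPE was found by Reed–Muench interpolation.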

| SMILES | IC50 [µg/mL] |
| --- | --- |
| COC(=O)c1nc(-c2csc([C@@H](NC(=O)CCC=C(C)C)C(C)C)n2)oc1C | 37 (≈ 91.3 µM) |
| COC(=O)c1coc([C@H](C)NC(=O)c2nc(-c3csc([C@@H](NC(=O)c4cccc(F)c4)C(C)C)n3)oc2C)n1 | 77 (≈ 139 µM) |
| COC(=O)c1nc(-c2csc([C@@H](NC(=O)c3ccccc3OC)C(C)C)n2)oc1C | 47.7 (≈ 111 µM) |
| C/C=C(\C)C(=O)N[C@H](c1nc(-c2nc(C(=O)OC)c(C)o2)cs1)C(C)C | 37 (≈ 98.1 µM) |
| COC(=O)c1coc([C@H](C)NC(=O)c2nc(-c3csc([C@@H](NC(=O)CC4=CCCCC4)C(C)C)n3)oc2C)n1 | 44.5 (≈ 80 µM) |
| Cc1oc(-c2csc([C@@H](NC(=O)CC3=CCCC3)C(C)C)n2)nc1C(=O)O | 29 (≈ 74.5 µM) |
| COC(=O)c1nc(-c2csc([C@@H](N)C(C)C)n2)oc1C | 259 (≈ 876 µM) |
| COC(=O)c1nc(-c2csc([C@@H](NC(=O)c3cccc(F)c3)C(C)C)n2)oc1C | > 86.2 |
| COC(=O)c1nc(-c2csc([C@@H](NC(=O)CC=C(C)C)C(C)C)n2)oc1C | 192 (≈ 492 µM) |
| NC(=O)c1ncn([C@@H]2O[C@H](CO)[C@@H](O)[C@H]2O)n1 [RIBAVIRIN] | 3.73 (≈ 15.3 µM) |
| COc1ccccc1C(=O)N[C@H](c1nc(-c2nc(C(=O)O)c(C)o2)cs1)C(C)C | 29 (≈ 69.8 µM) |
| COC(=O)c1nc(-c2csc([C@@H](NC(=O)C3CCCCC3)C(C)C)n2)oc1C | 43.6 (≈ 107 µM) |

Same assay, conditions: mdck

| SMILES | IC50 |
| --- | --- |
| Cc1oc2nc1C(=O)N[C@@H](C)c1nc(co1)C(=O)N[C@@H](CC(C)C)C(=O)N1CCC[C@H]1C(=O)N[C@@H](C(C)C)c1nc-2cs1 [LEUCAMIDE A] | Not Active |
